HNF4A DNA FP = change in binding of human HNF4 alpha to DNA | HNF4a-FITC DNA binding, fluorescence polarization, 1 h | activity change, % at 10 µM | actives 0.3% (n = 360,000) | AID 1224865; in the data active means activity change above about 30%, passing the limit was not always enough
Target sequence (P41235 whole entry, looked up): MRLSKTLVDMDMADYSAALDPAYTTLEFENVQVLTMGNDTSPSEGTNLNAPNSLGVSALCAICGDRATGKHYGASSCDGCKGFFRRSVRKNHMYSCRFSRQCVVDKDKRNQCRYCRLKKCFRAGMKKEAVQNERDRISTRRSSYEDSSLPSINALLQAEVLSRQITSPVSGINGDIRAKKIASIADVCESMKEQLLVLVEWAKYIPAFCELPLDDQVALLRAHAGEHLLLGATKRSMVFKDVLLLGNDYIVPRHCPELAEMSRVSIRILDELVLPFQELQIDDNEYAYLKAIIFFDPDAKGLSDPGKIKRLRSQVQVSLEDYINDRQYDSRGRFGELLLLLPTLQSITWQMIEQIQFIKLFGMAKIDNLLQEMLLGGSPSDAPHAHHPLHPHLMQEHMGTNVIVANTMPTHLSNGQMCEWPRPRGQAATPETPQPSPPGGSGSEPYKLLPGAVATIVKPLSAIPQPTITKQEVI
TPT1 inhibitor = inhibitors of Candida albicans tRNA 2'-phosphotransferase TPT1. recombinant caTPT1, FP RNA substrate dephosphorylation. inhibition, % at 5 µM. actives 0.81% (n = 300,000). AID 1962;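 active means inhibition above the mean of all tested compounds plus 3 SD, set per screening campaign, cut at about 24% in these data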;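 further: plate controls were DMSO alone for no effect and ferristatin control at 100 nM for full effect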
Myeloid diff MLP = myeloid differentiation induction; ER-HoxA9 myeloid progenitors, lysozyme-GFP differentiation, flow cytometry; calls only at 10 µM; actives 1% (n = 360,000); AID 624256;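 active means normalized GFP-positive differentiation at or above the plate's own cutoff, the solvent-only control mean plus 3 SD; inconclusive means no clear call, values can overlap the other calls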;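 further: cells exposed to compound for four days before flow analysis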
Rpn11 inh = Rpn11 (human) deubiquitinase inhibition; human 26S proteasome, Ub4-pepOG fluorescence polarization; 20S core pre-blocked with epoxomicin; O00487; actives 0.59% (n = 360,000); inhibition, % at 20 µM;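 active means inhibition at 20 µM, scaled to each plate's controls, above about 33%, limit read from the data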
CSN deneddyl inh = inhibitors of human CSN-mediated cullin deneddylation | Q92905 | Purified CSN, SCF-Nedd8-OG deneddylation, fluorescence polarization | inhibition, % at 12.5 µM | actives 0.38% (n = 360,000) | AID 651999;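 active means pattern-corrected inhibition above about 35%, with an unprinted fluorescence ratio check between 0.5 and 1.5, limit read from the data, passing the limit was not always enough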;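 further: 0% = enzyme with substrate and 100% = substrate without enzyme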
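Schedule: reaction 90 min, room temperature / Assay system: HEK293T-derived human Csn5 enzyme / Input: Csn5 at 0.24 nM final / Measure: inhibition of Csn5 cleavage, % / Control set: substrate-only high control, full reaction low control / Technique: fluorescence polarization of the substrate / Buffer or medium: Tris/NaCl/DTT buffer, pH 7.5 / Reagent: SCFSkp2-Nedd8OG substrate at 10 nM final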
TPT1 inh confirm = confirmation of Candida albicans TPT1 inhibitors; actives 74% (n = 2,400); shares compounds with TPT1 inhibitor; AID 2149; recombinant caTPT1, fluorescence polarization, RNase T1 coupled; inhibition, % at 5 µM;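 active means inhibition above the primary screen limit, the mean inhibition of all tested compounds plus 3 SD, cut at about 25% in these data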
RNase T1 counter = RNase T1 inhibition in TPT1 counter-screen | RNase T1 cleavage, fluorescence polarization, 1536-well | shares compounds with TPT1 inhibitor | inhibition, % at 5 µM | AID 2153 | actives 83% (n = 2,400);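 active means inhibition above the solvent-only control well mean plus 3 SD, limit set per screening run, cut at about 23% in these data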;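 further: plate controls were DMSO wells with enzyme for no effect and wells without RNase T1 for full effect; inhibitors block cleavage so intact labeled substrate keeps polarization high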
Target sequence (P00651 whole entry, looked up): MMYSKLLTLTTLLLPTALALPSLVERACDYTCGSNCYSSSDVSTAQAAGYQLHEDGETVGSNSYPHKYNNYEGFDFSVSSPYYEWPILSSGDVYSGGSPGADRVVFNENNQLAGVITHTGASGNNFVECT
Rpn11 confirm = Rpn11 inhibition confirmation, single concentration | AID 602318 | actives 29% (n = 1,900) | purified human 26S proteasome, Ub4-pepOG fluorescence polarization; proteasome pretreated with epoxomicin | inhibition, % at 20 µM | shares compounds with Rpn11 inh
MMP-2 inh = counter-screen for RPN11 inhibitors: inhibition of human MMP-2; actives 4% (n = 1,900); inhibition, % at 20 µM; shares compounds with Rpn11 inh; recombinant MMP-2, FRET peptide cleavage fluorescence;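 further: human MMP-2 activated beforehand with APMA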
Thrombin FP = thrombin (bovine) inhibition counter-screen | shares compounds with Rpn11 inh | inhibition, % at 20 µM | actives 13% (n = 1,900) | bovine thrombin cleavage of Ub4-pepOG, fluorescence polarization | AID 602333;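 active means mean inhibition at least 40% at 20 µM, or signal 3 deviations below plate average, so some actives read negative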;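 further: plate controls were thrombin with DMSO for no effect and buffer wells lacking thrombin for full effect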
* = called active by the depositor; i = inactive; ? = inconclusive; . = no result shown; + = active, no number. Hits are enriched below; roughly 2.3% of the tested compounds scored in any of these assays. Unless noted, no stated cut-off is given here; in the data, active means inhibition above about 40%; inactive means the rest.

SMILES	HNF4A DNA FP	TPT1 inhibitor	Myeloid diff MLP	Rpn11 inh	CSN deneddyl inh	TPT1 inh confirm	RNase T1 counter	others
Nc1c(C(=O)O)sc2nc(-c3ccccc3)cc(-c3ccc(F)cc3)c12	34.7*	28.8*	+	.	8.0	27.3*	38.5*
COc1ccc(N=Cc2oc3ccc4ccccc4c3c2O)cc1	34.7	114.1*	i	55.5*	22.8	71.0*	75.2*	Rpn11 confirm=59.8*;MMP-2 inh=-41.9;Thrombin FP=21.3
COC(=O)c1cc(NC(=O)c2ccccc2)c(=O)oc1C/C=N\OCc1ccc(Cl)cc1Cl	23.5	30.9*	i	.	15.9	27.9*	35.7*
CN1CCc2nc(NC(=O)c3cccc(S(=O)(=O)N4CCc5ccccc54)c3)sc2C1	49.8*	49.5*	i	74.8*	41.1*	21.4	29.1*	Rpn11 confirm=4.5;MMP-2 inh=10.8;Thrombin FP=-3.2
Nc1nc(-c2ccccc2)c(-c2ccccc2)n1N	16.6	50.9*	i	55.9*	6.7	29.1*	38.1*	Rpn11 confirm=12.9;MMP-2 inh=-30.9;Thrombin FP=13.5
Cc1nc2nc(-c3ccco3)[nH]n2c(=O)c1Cc1ccccc1	-5.6	-5.8	i	3.4	24.9	.	.
CCc1ccc(C2C(C#N)=C(N)SC(N)=C2C#N)s1	121.8	90.5*	i	.	50.4	80.2*	88.7*
COc1cc(S(=O)(=O)NC2CCCCC2)ccc1F	-1.9	-1.9	i	4.8	2.7	.	.
CC[C@]12c3[nH]c4ccccc4c3CCN1C(=O)C(CC(=O)NCCC1=CCCCC1)C[C@@H]2C(=O)N1CCN(C(=O)c2ccco2)CC1 (stereo partly drawn)	-0.9	.	i	-1.2	-2.1	.	.
CC(C)[C@H](NC(=O)N1CCn2c1nc1ccccc12)C(=O)N[C@H](Cc1ccccc1)C(=O)O	2.9	-4.5	i	6.3	-3.4	.	.
CC1=C(C(=O)c2ccccc2)C(c2ccc(N3CCOCC3)cc2)NC(=O)N1 (stereo not drawn)	16.9	28.1*	i	74.5*	23.6	39.0*	51.3*	Rpn11 confirm=50.6*;MMP-2 inh=-17.7;Thrombin FP=41.0*
O=[N+]([O-])C(/C=C(\Cl)[N+](=O)[O-])=C1N(Cc2ccc(Cl)nc2)CCN1Cc1ccc(Cl)nc1	0.2	40.4*	i	8.3	7.1	50.7*	70.4*
NC(=O)C[n+]1cccc2ccccc21	-27.8	-62.1	i	-50.5	-16.4	.	.
Cc1ccc(CNC(=O)c2c(-c3ccccc3Cl)noc2C)cc1	3.1	-0.9	i	1.2	0.3	.	.
N#C/C(=C\C=C\c1ccccc1)c1nc(-c2ccc3c(c2)OCO3)cs1	-18.8	37.4*	i	-29.3	3.5	35.6*	46.6*
O=C(CSc1nc2ccccc2s1)c1cc2ccccc2o1	3.0	55.6*	i	55.8*	-1.6	15.7	25.1*	Rpn11 confirm=29.2;MMP-2 inh=19.8;Thrombin FP=14.8
O=C(CCN1C(=O)/C(=C/c2cccs2)SC1=S)Nc1cccc(C(=O)O)c1	12.1	53.4*	i	41.7*	10.6	48.3*	63.2*	Rpn11 confirm=47.0*;MMP-2 inh=-6.3;Thrombin FP=51.3*
CC(=O)N1N=C(c2cccc(NS(C)(=O)=O)c2)CC1c1ccc2c(c1)OCO2 (stereo not drawn)	-1.3	3.0	i	-3.5	-3.5	.	.
O=C(CCN1C(=O)/C(=C\c2cccs2)SC1=S)Nc1ccccn1	21.8	31.7*	i	60.7*	7.7	27.6*	41.0*	Rpn11 confirm=60.5*;MMP-2 inh=32.3;Thrombin FP=24.4
C/C(=C\c1ccc(F)cc1)C(=O)c1c(C)cc(C)[nH]c1=O	0.7	.	i	-4.6	1.5	.	.
O=C(NCc1ccccc1)C(c1ccc(-c2ccccc2)cc1)N1CCN(CCN2CCOCC2)CC1 (stereo not drawn)	2.5	.	i	.	1.2	.	.
CCCn1cc(C(=O)N(C)C2CCCN(Cc3ccccc3F)C2)c(C)n1 (stereo not drawn)	0.7	-0.7	i	-1.3	1.6	.	.
COc1ccc2c(c1)CCCC2=O	1.7	.	i	-1.5	6.2	.	.
c1ccc(-c2nc(-c3ccco3)n3ccccc23)cc1	-21.2	27.5*	i	-33.9	13.4	25.1*	30.3*
Cc1ccc(Oc2cc([N+](=O)[O-])cc3c2C(=O)Nc2ccccc2O3)cc1	4.4	24.5*	+	48.9*	34.1	35.9*	45.9*	Rpn11 confirm=51.2*;MMP-2 inh=-18.0;Thrombin FP=63.0*
SMILES	HNF4A DNA FP	TPT1 inhibitor	Myeloid diff MLP	Rpn11 inh	CSN deneddyl inh	TPT1 inh confirm	RNase T1 counter	others
CCCc1cc(=O)[nH]c(SCC(=O)N2CCCCCC2)n1	-1.2	.	i	-3.9	0.0	.	.
Cn1c(-c2c(N)n(CCc3ccccc3)c3nc4ccccc4nc23)nc2ccccc21	22.3	37.8*	i	46.3*	3.6	48.5*	60.0*	Rpn11 confirm=38.0;MMP-2 inh=-1.8;Thrombin FP=28.7
CCCCNC(=O)C[C@@H]1C[C@@]2(C(=O)OCC)CCC=C2N(CCC2=CCCCC2)C1=O	-2.1	.	i	.	-0.9	.	.
CCN(CC)c1ccc(/C=N/NC(=O)c2cccc(S(=O)(=O)N3CCOCC3)c2)c(O)c1	6.8	41.4*	?	10.2	-3.8	58.0*	67.3*
CCCCOc1cccc(C2/C(=C(\O)c3ccc4c(c3)OCCO4)C(=O)C(=O)N2CCN2CCOCC2)c1 (stereo not drawn)	-5.5	-1.9	i	-2.8	3.6	.	.
COc1cc(/C=C(\C#N)c2nc(-c3cc4ccccc4oc3=O)cs2)ccc1O	41.0	37.8*	+	72.3*	28.3	52.5*	57.6*	Rpn11 confirm=18.9;MMP-2 inh=35.6;Thrombin FP=-39.6
C#Cc1ccc(NC(=O)C2(C)CCN2C(=O)Cc2ccc(C(C)C)cc2)cc1 (stereo not drawn)	0.9	.	i	4.6	3.6	.	.
COc1cc(/C=c2\sc3n(c2=O)C(c2ccccc2)C(c2ccccc2)=NN=3)ccc1O (stereo not drawn)	9.5	35.3*	+	43.2*	6.0	49.5*	56.4*	Rpn11 confirm=23.1;MMP-2 inh=20.0;Thrombin FP=18.8
ClCC1NCC(c2ccccc2Cl)c2c1[nH]c1ccccc21 (stereo not drawn)	-13.6	88.8*	+	71.5*	20.4	14.2	20.8	Rpn11 confirm=33.0;MMP-2 inh=37.6;Thrombin FP=18.2
Cc1cccc(C)c1-n1nnnc1C(c1ccnc2ccccc12)N1CCN(c2ccccc2F)CC1 (stereo not drawn)	-5.4	.	i	.	-5.5	.	.
N#C/C(=C\c1ccc(O)c(O)c1)C(=O)Nc1ccccc1	3.8	33.3*	i	56.3*	4.9	39.5*	48.2*	Rpn11 confirm=90.8*;MMP-2 inh=9.0;Thrombin FP=27.4
COC(=O)[C@]12CCCCC=C1N(CCC1=CCCCC1)C(=O)[C@H](CC(=O)N1CCCCC1)C2	-0.4	.	i	.	-0.2	.	.
C=CCN=C1S/C(=C\c2ccc(N(C)C)cc2)C(=O)N1CC=C	36.4*	43.9*	i	92.2*	16.3	49.7*	63.3*	Rpn11 confirm=19.5;MMP-2 inh=-10.7;Thrombin FP=21.0
N=C1/C(=C\c2ccc(SCc3ccccc3)o2)C(=O)N=C2SC(CC(=O)N3CCOCC3)=NN12	11.8	26.6*	i	41.2*	13.2	27.6*	39.4*	Rpn11 confirm=7.6;MMP-2 inh=-4.0;Thrombin FP=-4.4
COc1ccccc1NS(=O)(=O)c1cc(NC(=O)CCc2nc3ccccc3c(=O)[nH]2)ccc1C	2.4	1.0	i	4.3	-3.9	.	.
O=C(NCC1CC1)c1ccc(Oc2cc(Cl)cc(Cl)c2)o1	1.2	2.4	i	-0.1	-1.8	.	.
